Legend:
Mus musculus [1] = organism: Mus musculus; test: Tested for Protection from Acetaminophen-Induced Liver Necrosis in Mice, Number of animals(mice) with liver necrosis was determined after 0 hour; format: functional
Mus musculus [2] = organism: Mus musculus; test: Tested for Protection from Acetaminophen-Induced Liver Necrosis in Mice, Number of animals(mice) with liver necrosis was determined after 1 hr; format: functional
Mus musculus [3] = organism: Mus musculus; test: Tested for 17 animals(mice) and the deaths were observed after the 48 hours due to liver necrosis; format: functional
How it was run: (§1)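 Male Swiss-Webster mice (18–33 g) were randomized and given acetaminophen 750 mg/kg. Protective agents or saline followed 30 min later. Deaths were counted over 48 h with food and water ad libitum, then survivors were killed by cervical dislocation. Livers were formalin-fixed and sectioned, stained with H&E and Gomori reticulum stain, and necrosis was graded 0 to 4+ by Mitchell criteria. Counts pooled up to two independent experiments.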

Mus musculus [4] = organism: Mus musculus; test: Tested for Protection from Acetaminophen-Induced Liver Necrosis in Mice (in 10 animals) and the deaths were observed after the 48 hours due to liver necrosis; format: functional; how it was run: as §1
Mus musculus [5] = organism: Mus musculus; test: Tested for Protection from Acetaminophen-Induced Liver Necrosis in Mice, Number of animals(mice) with grade 4+ liver necrosis was determined after 48 hr
Mus musculus [6] = organism: Mus musculus; test: Tested for Protection from Acetaminophen-Induced Liver Necrosis in Mice, Number of animals(mice) with grade 2+ liver necrosis was determined after 48 hours
Mus musculus [7] = organism: Mus musculus; test: Tested for Protection from Acetaminophen-Induced Liver Necrosis in Mice, Number of animals(mice) with grade 3+ liver necrosis was determined after 48 hours
Mus musculus [8] = organism: Mus musculus; test: Tested for Protection from Acetaminophen-Induced Liver Necrosis in Mice (18 animals) and the deaths were observed after the 48 hours due to liver necrosis; Death due to hemorrhagic necrosis of the liver; format: functional; how it was run: as §1
[9] = Lethal dose after intraperitoneal administration in mice was determined; format: toxicity, organism-based; conditions: mouse, in vivo, ip
Mus musculus [10] = organism: Mus musculus; test: Tested for 10 animals(mice) and the deaths were observed after the 48 hours due to liver necrosis; format: functional; how it was run: as §1
Mus musculus [11] = organism: Mus musculus; test: Tested for Protection from Acetaminophen-Induced Liver Necrosis in Mice, necrosis was determined after 3 hour; format: functional
Mus musculus [12] = organism: Mus musculus; test: Tested for Protection from Acetaminophen-Induced Liver Necrosis in Mice (in 18 animals) and the deaths were observed after the 48 hours due to liver necrosis; format: functional; how it was run: as §1
Mus musculus [13] = organism: Mus musculus; test: Tested for Protection from Acetaminophen-Induced Liver Necrosis in Mice (in 17 animals) and the deaths were observed after the 48 hours due to liver necrosis; format: functional; how it was run: as §1

Row | SMILES | No. of animals with liver necrosis (Mus musculus [1]) | No. of animals with grade 4+ liver necrosis (Mus musculus [5]) | No. of animals with grade 3+ liver necrosis (Mus musculus [7]) | also measured
1 | CC(=O)N[C@@H](CS)C(=O)O [ACETYLCYSTEINE] | 15 |  |  | No. of animals with liver necrosis (Mus musculus [2]): 2; Deaths (Mus musculus [3]): 0
2 | CC(=O)Nc1ccc(O)cc1.O=C(O)C1CSCN1 | 1 | 2 | 4 | Deaths (Mus musculus [4]): 4; No. of animals with grade 2+ liver necrosis (Mus musculus [6]): 1
3 | CC1N[C@H](C(=O)O)CS1 (some centres not stated) | 17 |  |  | Deaths (Mus musculus [3]): 0
4 | CC(=O)Nc1ccc(O)cc1.CC1N[C@H](C(=O)O)CS1 | 17 | 1 |  | Deaths (Mus musculus [8]): 1
5 | O=C(O)C1CSCN1 (configuration not stated) [TIMONACIC] | 9 |  |  | LD50 [9]: 164 mg/kg; Deaths (Mus musculus [10]): 3; No. of animals with liver necrosis (Mus musculus [11]): 1
6 | CC(=O)N[C@@H](CS)C(=O)O.CC(=O)Nc1ccc(O)cc1 | 13 | 1 | 1 | Deaths (Mus musculus [12]): 1; No. of animals with liver necrosis (Mus musculus [2]): 3
7 | CC(=O)Nc1ccc(O)cc1 [ACETAMINOPHEN] | 1 | 8 | 7 | Deaths (Mus musculus [13]): 11; No. of animals with grade 2+ liver necrosis (Mus musculus [6]): 1

Source: ChEMBL document CHEMBL1122194, “Prodrugs of L-cysteine as liver-protective agents. 2(RS)-Methylthiazolidine-4(R)-carboxylic acid, a latent cysteine” (J Med Chem, 1982)
